Measured values: ChEMBL document CHEMBL1800075, “Tricyclic imidazole antagonists of the Neuropeptide S Receptor” (Bioorg Med Chem Lett, 2010)

Assays:
[1] = target: T1, Neuropeptide S receptor (Homo sapiens, UniProt Q6W5P4); assay: Antagonist activity at human recombinant NPS receptor expressed in CHOK1 cells assessed as inhibition of NPS-induced calcium mobilization by FLIPR assay; assay type: functional, cell-based, CHO-K1
T1 sequence (Q6W5P4 whole entry): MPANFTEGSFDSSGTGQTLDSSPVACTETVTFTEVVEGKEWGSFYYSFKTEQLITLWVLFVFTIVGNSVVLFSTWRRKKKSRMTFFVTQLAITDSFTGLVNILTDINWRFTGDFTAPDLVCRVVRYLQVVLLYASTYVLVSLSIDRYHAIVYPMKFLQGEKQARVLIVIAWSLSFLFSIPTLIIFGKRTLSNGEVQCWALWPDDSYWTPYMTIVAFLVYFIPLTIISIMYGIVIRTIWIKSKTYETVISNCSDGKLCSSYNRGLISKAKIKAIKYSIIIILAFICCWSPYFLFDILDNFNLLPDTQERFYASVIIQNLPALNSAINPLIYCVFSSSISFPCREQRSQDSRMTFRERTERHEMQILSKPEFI
In short: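 Dual-sequence FLIPR Ca2+ mobilization on CHOK1 cells expressing recombinant NPSR, plated 24 h ahead at 15 K cells/well. Cells washed and loaded with Fluo4AM for 1 h at 37 °C, 5% CO2. Inhibition taken relative to NPS-stimulated control wells; IC50 from 4-parameter logistic fits; mean ± S.D. of multiple determinations.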

[2] = target: rat MDR1 (ABCB1, P-glycoprotein) (Rattus norvegicus, UniProt P43245); assay: Permeability of the compound assessed as rat MDR1-mediated directional transport ratio by cell based assay; settings: not told
rat MDR1 (ABCB1, P-glycoprotein), sequence (P43245 whole entry): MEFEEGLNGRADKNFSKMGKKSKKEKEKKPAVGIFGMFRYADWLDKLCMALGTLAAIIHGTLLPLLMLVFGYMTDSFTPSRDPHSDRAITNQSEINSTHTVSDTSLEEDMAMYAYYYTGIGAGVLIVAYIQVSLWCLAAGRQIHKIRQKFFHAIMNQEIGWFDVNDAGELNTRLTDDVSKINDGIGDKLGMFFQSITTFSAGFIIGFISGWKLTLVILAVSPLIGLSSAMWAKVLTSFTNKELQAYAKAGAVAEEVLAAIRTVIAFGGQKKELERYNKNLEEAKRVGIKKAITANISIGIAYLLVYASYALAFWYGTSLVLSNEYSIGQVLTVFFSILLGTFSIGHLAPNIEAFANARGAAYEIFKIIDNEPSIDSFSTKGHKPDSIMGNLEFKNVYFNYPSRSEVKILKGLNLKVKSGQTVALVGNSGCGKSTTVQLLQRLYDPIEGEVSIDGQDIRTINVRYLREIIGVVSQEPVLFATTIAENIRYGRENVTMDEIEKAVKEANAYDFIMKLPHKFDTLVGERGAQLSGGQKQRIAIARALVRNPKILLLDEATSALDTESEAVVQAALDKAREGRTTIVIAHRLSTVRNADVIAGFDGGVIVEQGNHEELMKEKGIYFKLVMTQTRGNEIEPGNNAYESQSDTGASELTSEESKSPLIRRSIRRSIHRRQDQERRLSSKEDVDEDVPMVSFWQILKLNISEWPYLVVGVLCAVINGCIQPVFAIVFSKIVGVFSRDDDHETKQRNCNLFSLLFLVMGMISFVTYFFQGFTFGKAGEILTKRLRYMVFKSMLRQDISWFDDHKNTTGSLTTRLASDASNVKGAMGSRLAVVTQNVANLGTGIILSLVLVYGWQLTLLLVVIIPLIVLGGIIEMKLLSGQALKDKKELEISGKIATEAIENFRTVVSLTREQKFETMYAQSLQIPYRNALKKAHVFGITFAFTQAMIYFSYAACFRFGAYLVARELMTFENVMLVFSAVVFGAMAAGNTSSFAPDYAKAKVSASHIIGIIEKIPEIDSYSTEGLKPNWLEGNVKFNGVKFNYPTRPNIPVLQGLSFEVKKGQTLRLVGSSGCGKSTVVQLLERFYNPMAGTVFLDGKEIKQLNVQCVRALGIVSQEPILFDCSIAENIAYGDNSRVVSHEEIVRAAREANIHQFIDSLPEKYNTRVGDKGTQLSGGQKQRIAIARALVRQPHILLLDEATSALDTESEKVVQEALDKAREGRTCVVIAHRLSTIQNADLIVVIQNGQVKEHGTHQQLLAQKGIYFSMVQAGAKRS
In short: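 Rat MDR1 directional transport ratio, calculated as (B–A)/(A–B). Average of three experiments; interassay variability 20%.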

[3] = Unbound fraction in rat plasma by ultracentrifugation; assay type: ADME, cell-free
[4] = Passive permeability of the compound; assay type: ADME; settings: not told
[5] = Drug level in rat cerebrospinal fluid at 75 mg/kg, ip after 2 hrs; assay type: ADME, organism-based; design: dose 75 mg/kg, route intraperitoneal; settings: read-out: Drug uptake
In short: (§1)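 Compound given to rats at 75 mpk IP as a solution in 25% HPB-cyclodextrin. CSF and plasma sampled at 30 min and 2 h.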

[6] = Inhibition of sodium channel site 2
[7] = AUC (0 to infinity) in rat at 2 mg/kg, po; assay type: ADME, organism-based; design: time infinity, dose 2 mg/kg, route oral; settings: plasma
[8] = Lipophilicity, log D of the compound by HPLC method; assay type: physicochemical
[9] = Drug level in rat cerebrospinal fluid at 75 mg/kg, ip after 30 mins; assay type: ADME, organism-based; design: dose 75 mg/kg, route intraperitoneal; settings: read-out: Drug uptake; in short: as §1
[10] = Inhibition of melatonin receptor
[11] = target: T2, Thromboxane A2 receptor (Homo sapiens, UniProt P21731); assay: Inhibition of thromboxane A2 receptor
T2 sequence (P21731 whole entry): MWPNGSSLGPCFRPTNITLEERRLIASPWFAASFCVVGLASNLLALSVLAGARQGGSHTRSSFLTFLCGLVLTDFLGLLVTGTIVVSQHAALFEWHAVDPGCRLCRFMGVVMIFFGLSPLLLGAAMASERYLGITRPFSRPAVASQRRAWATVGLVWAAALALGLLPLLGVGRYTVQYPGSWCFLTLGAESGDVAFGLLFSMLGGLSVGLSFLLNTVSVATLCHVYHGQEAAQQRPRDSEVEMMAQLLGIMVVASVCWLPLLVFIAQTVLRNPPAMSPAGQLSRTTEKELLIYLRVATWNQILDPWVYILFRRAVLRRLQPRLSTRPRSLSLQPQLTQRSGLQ

[12] = Ratio drug level in CSF to plasma in rat at 75 mg/kg, ip; assay type: ADME, organism-based; design: dose 75 mg/kg, route intraperitoneal; in short: as §1
[13] = AUC (0 to infinity) in rat at 10 mg/kg, po; assay type: ADME, organism-based; design: time infinity, dose 10 mg/kg, route oral; settings: plasma
[14] = Drug level in plasma of rat at 30 mg/kg, ip measured after 1 hr; assay type: ADME, organism-based; design: dose 30 mg/kg, route intraperitoneal
In short: (§2)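 Compound dosed to rats at 30 mpk IP. Plasma levels measured at 30 min, 1 h and 2 h. Unbound exposures obtained by correcting for plasma free fraction.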

[15] = target: Cannabinoid receptor 1 (Homo sapiens, UniProt P21554); assay: Inhibition of CB1 receptor
Cannabinoid receptor 1, sequence (P21554 whole entry): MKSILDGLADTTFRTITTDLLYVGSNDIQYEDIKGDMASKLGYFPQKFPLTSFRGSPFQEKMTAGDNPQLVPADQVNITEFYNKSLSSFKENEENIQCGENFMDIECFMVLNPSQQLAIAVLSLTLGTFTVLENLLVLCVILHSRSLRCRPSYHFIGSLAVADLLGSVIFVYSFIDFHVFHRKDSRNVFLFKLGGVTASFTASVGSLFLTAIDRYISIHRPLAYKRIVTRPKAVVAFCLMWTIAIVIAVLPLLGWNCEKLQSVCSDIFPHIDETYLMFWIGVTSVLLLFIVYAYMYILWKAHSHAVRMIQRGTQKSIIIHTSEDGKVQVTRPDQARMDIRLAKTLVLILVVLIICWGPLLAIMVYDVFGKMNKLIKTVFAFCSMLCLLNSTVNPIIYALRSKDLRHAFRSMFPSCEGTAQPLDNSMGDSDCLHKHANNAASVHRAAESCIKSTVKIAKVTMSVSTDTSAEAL

[16] = Drug level in plasma of rat at 30 mg/kg, ip measured after 30 mins; assay type: ADME, organism-based; design: dose 30 mg/kg, route intraperitoneal; in short: as §2
[17] = test system: Plasma; assay: Unbound free concentration in rat plasma at 30 mg/kg, ip measured after 1 hr; assay type: ADME, organism-based; design: dose 30 mg/kg, route intraperitoneal; settings: in vivo; in short: as §2
[18] = test system: Plasma; assay: Unbound free concentration in rat plasma at 30 mg/kg, ip measured after 2 hrs; assay type: ADME, organism-based; design: dose 30 mg/kg, route intraperitoneal; settings: in vivo; in short: as §2
[19] = Drug level in plasma of rat at 30 mg/kg, ip measured after 2 hrs; assay type: ADME, organism-based; design: dose 30 mg/kg, route intraperitoneal; in short: as §2
[20] = test system: Plasma; assay: Unbound free concentration in rat plasma at 30 mg/kg, ip measured after 30 mins; assay type: ADME, organism-based; design: dose 30 mg/kg, route intraperitoneal; settings: in vivo, 0.5 h; in short: as §2
[21] = Clearance in iv dosed rat; assay type: ADME, organism-based; settings: in vivo
In short: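 IV clearance in rats measured in cassette dosing experiments.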

[22] = Lipophilicity, log P of the compound; assay type: physicochemical; settings: octanol/water

Compound	IC50 [1] [nM]	efflux ratio [2]	fraction unbound [3]	further results
Fc1ccc(C2(CC3CCOCC3)c3ccccc3-c3nccn32)cc1 (configuration not stated)	660			
Fc1ccc(C2(Cc3ccccc3)c3ccccc3-c3nccn32)cc1 (configuration not stated)	336			
Clc1ccc(C2(Cc3ccccc3)c3ccccc3-c3nccn32)cc1 (configuration not stated)	358			
Cc1ccc(C2(Cc3ccccc3)c3ccccc3-c3nccn32)cc1 (configuration not stated)	1320			
N#Cc1ccc(C2(Cc3ccccc3)c3ccccc3-c3nccn32)cc1 (configuration not stated)	387	0.9	0.17	Papp [4]: 33 ×10⁻⁶ cm/s
Brc1cccc(C2(Cc3ccccc3)c3ccccc3-c3nccn32)c1 (configuration not stated)	1730			
N#Cc1cccc(C2(Cc3ccccc3)c3ccccc3-c3nccn32)c1 (configuration not stated)	3170			
Brc1ccc(C2(Cc3ccccc3)c3ccccc3-c3nccn32)cn1 (configuration not stated)	1500			
Brc1ccc(C2(Cc3ccccc3)c3ccccc3-c3nccn32)nc1 (configuration not stated)	2180			
N#Cc1ccc(C2(CC3CCOCC3)c3ccccc3-c3nccn32)cc1 (configuration not stated)	635			
Clc1ccc(C2(CC3CCOCC3)c3ccccc3-c3nccn32)cc1 (configuration not stated)	134	1.4	0.018	Papp [4]: 31 ×10⁻⁶ cm/s
Brc1ccc(C2(CC3CCCC3)c3ccccc3-c3nccn32)cn1 (configuration not stated)	851	1.3	0.013	Papp [4]: 25 ×10⁻⁶ cm/s
N#Cc1ccc(C2(CC3CCCC3)c3ccccc3-c3nccn32)cc1 (configuration not stated)	145	0.6	0.011	Papp [4]: 22 ×10⁻⁶ cm/s
N#Cc1ccc(C2(CC3CCCCC3)c3ccccc3-c3nccn32)cc1 (configuration not stated)	114	1.6		Papp [4]: 17 ×10⁻⁶ cm/s
COc1ccc2c(c1)C(CC1CCOCC1)(c1ccc(Cl)cc1)n1ccnc1-2 (configuration not stated)	82	1.3	0.016	concentration at 2 h [5]: 153 nM; IC50 [6]: 4000 nM; AUC(0-inf) [7]: 0.114 µM·h; logD [8]: 3.2; concentration at 0.5 h [9]: 594 nM; IC50 [10]: 1300 nM; IC50 [11]: 7000 nM; Ratio [12]: 1%
COc1cccc2c1C(CC1CCOCC1)(c1ccc(Cl)cc1)n1ccnc1-2 (configuration not stated)	46		0.008	AUC(0-inf) [13]: 0.425 µM·h
COc1ccc2c(c1)C(CCC(=O)N1[C@H](C)CC[C@@H]1C)(c1ccc(Cl)cc1)n1ccnc1-2 (some centres not stated)	50	2.2	0.007	AUC(0-inf) [7]: 0.115 µM·h
CCN(CC)C(=O)CCC1(c2ccc(Cl)cc2)c2c(OC)cccc2-c2nccn21 (configuration not stated)	43	2.9	0.013	concentration at 1 h [14]: 5100 nM; IC50 [15]: 6000 nM; concentration at 0.5 h [16]: 7800 nM; Cp(f) [17]: 66 nM; AUC(0-inf) [13]: 1.15 µM·h; Cp(f) [18]: 39 nM; concentration at 2 h [19]: 3000 nM; Cp(f) [20]: 101 nM

Compound	IC50 [1] [nM]	efflux ratio [2]	fraction unbound [3]	further results
Brc1ccc(C2(Cc3ccccc3)c3cccnc3-c3nccn32)cc1 (configuration not stated)	1460			
CCC1CCCCN1C(=O)CCC1(c2ccc(Cl)cc2)c2ccccc2-c2nccn21 (mixture of isomers)	131	1.6	0.011	clearance [21]: 20 mL/min/kg
CC(C1CCN(C(=O)CCC2(c3ccc(Cl)cc3)c3ccccc3-c3nccn32)CC1)N1CCCC1 (mixture of isomers)	126	34.2	0.081	clearance [21]: 38 mL/min/kg
O=C(CCC1(c2ccc(Cl)cc2)c2ccccc2-c2nccn21)N1C2CCCC1CC2 (mixture of isomers)	95	1.7	0.006	clearance [21]: 34 mL/min/kg
C[C@@H]1CC[C@H](C)N1C(=O)CCC1(c2ccc(Cl)cc2)c2ccccc2-c2nccn21 (mixture of isomers)	92	1.5	0.006	clearance [21]: 36 mL/min/kg
CC(C1CCN(C(=O)CCC2(c3ccc(Cl)cc3)c3ccccc3-c3nccn32)CC1)N1CCC(F)(F)C1 (mixture of isomers)	239	2	0.029	clearance [21]: 38 mL/min/kg
Brc1ccc(C2(Cc3ccccc3)c3ccccc3-c3nccn32)cc1 (racemic)	380			
N#Cc1ccccc1CC1(c2ccc(Br)cc2)c2ccccc2-c2nccn21 (racemic)	369	1.7	< 0.01	Papp [4]: 17 ×10⁻⁶ cm/s
Brc1ccc(C2(Cc3cccnc3)c3ccccc3-c3nccn32)cc1 (racemic)	351	2.1	0.021	Papp [4]: 31 ×10⁻⁶ cm/s
Brc1ccc(C2(CC3CCCCC3)c3ccccc3-c3nccn32)cc1 (racemic)	254			
Brc1ccc(C2(CC3CCCC3)c3ccccc3-c3nccn32)cc1 (racemic)	321			
Brc1ccc(C2(CC3CCOCC3)c3ccccc3-c3nccn32)cc1 (racemic)	92	1.2	0.19	clearance [21]: 48 mL/min/kg; Papp [4]: 31 ×10⁻⁶ cm/s
Brc1ccc(C2(CCC3CCOCC3)c3ccccc3-c3nccn32)cc1 (racemic)	154			
CC(C)N(C(=O)CCC1(c2ccc(Cl)cc2)c2ccccc2-c2nccn21)C(C)C (racemic)	96	1.4	0.008	clearance [21]: 26 mL/min/kg
CCN(C(=O)CCC1(c2ccc(Cl)cc2)c2ccccc2-c2nccn21)C(C)C (racemic)	138	2.3	0.007	clearance [21]: 31 mL/min/kg
CCN(CC)C(=O)CCC1(c2ccc(Cl)cc2)c2ccccc2-c2nccn21 (racemic)				clearance [21]: 38 mL/min/kg; AUC(0-inf) [13]: 0.18 µM·h
CCN(CC)C(=O)CCC1(c2ccc(Cl)cc2)c2ccccc2-c2nccn21 (single isomer, unassigned)	90	2.1	0.022	
Brc1ccc(C2(Cc3ccccc3)c3ccccc3-c3nccn32)cc1 (stereo in doubt; 2)	163		0.01	logP [22]: > 3.8; Papp [4]: 10 ×10⁻⁶ cm/s
